How the values were obtained:
[1] = system: patients with mycosis fungoides or Sézary syndrome; details: cited from earlier work
[2] = system: patients with advanced solid tumors; assay: Phase 1 safety and tolerability; format: in vivo, human; details: any cycle, N = 36
Outline: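 Adults (≥18 y) with locally advanced or metastatic solid tumours who had failed available therapy. They took oral test compound at 0.3–100 mg once daily alone for 28 days (cycle 0), then with IV anti-CCR4 antibody 1 mg/kg weekly (cycle 1) and every 2 weeks thereafter. AEs were coded by MedDRA 19.0 and graded by CTCAE 4.03, with relatedness judged by investigators. The DLT window was 56 days. Patients receiving any dose were counted as frequency and percentage.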

[3] = 184 mogamulizumab-treated patients, MAVORIC

**Q.** For “mogamulizumab: recombinant, humanized monoclonal antibody of immunoglobulin G1-κ targeting CCR4”, which “IRRs, patients” value [1, 3] is on record?
**A.** 33%

**Q.** And the “drug eruptions, patients” value [1, 3]?
**A.** 24%

**Q.** What about the “long-term responders who experienced drug eruptions” value ([1]; post hoc analysis of MAVORIC) of the same substance?
**A.** 60%

**Q.** And the “IRRs related (TRAE) to the named drug, patients” value [2]?
**A.** 39%

**Q.** And the “drug eruption related (TRAE) to the named drug, patients” value [2]?
**A.** 50%

**Q.** What about the “nausea related (TRAE) to the named drug, patients” value [2] of the same substance?
**A.** 14%

Source: PMC12178318 (Cancer, 2025)
